# From PubChem BioAssay
# Shown are actives, neighbours in structure and some others; about 3.4% of the full set was active somewhere.
# TAAR1 agonist: agonists of human TAAR1. Q96RJ0. CHO RD-HGA16 TAAR1, Fluo-8 calcium fluorescence; vehicle wells 0%, saturating PEA agonist 100%. activation, % at 3 µM. 360,000 tested, 0.99% active;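 active = activation above the mean activation of all test compounds in the run plus 3 SD, cut at about 38% in these data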
# Target sequence (Q96RJ0 whole entry, looked up): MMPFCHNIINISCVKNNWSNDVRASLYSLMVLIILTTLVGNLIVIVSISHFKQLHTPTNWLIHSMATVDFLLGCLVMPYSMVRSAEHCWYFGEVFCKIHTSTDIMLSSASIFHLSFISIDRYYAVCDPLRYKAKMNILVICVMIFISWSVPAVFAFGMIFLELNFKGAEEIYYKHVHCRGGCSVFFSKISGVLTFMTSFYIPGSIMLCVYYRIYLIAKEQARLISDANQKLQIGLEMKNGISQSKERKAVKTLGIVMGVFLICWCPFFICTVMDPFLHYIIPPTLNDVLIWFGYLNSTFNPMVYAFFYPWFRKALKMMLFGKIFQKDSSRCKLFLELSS
#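 Assay system: CHO-derived RD-HGA16 cells with stable Gα16 and human TAAR1; timing: 17-24 h seeding, 75 min 37 °C dye, 30 min RT; read-out: % activation from peak over basal fluorescence ratio, DMSO-to-PEA scaled; measured by: kinetic Fluo-8 calcium fluorescence; benchmarks: low control DMSO, high control PEA (EC100); doses: 3 µM single concentration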
# CHRM1 antagonist: blocks human M1 muscarinic receptor; P11229; CHO-K1 hM1, Fluo-8 calcium fluorescence, ACh EC80 antagonist; inhibition, % at 3 µM; 360,000 tested, 1.3% active;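 active = percent inhibition above its own plate's cutoff, namely the mean of that plate's compound wells plus 3 SD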;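 note: peak over basal fluorescence ratio during 140 s after agonist addition; 0% = ACh EC80 plus DMSO and 100% = DMSO alone without agonist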
# M1 PAM: human CHRM1 positive allosteric modulation; P11229; CHO-K1 hM1, Fluo-8 calcium fluorescence, ACh EC20; 0% = ACh EC20, 100% = maximal ACh; activation, % at 3 µM; 360,000 tested, 0.088% active; AID 588819; in the data active = activation above about 19%, passing the limit was not always enough
# TAAR1 antagonist: antagonists of human TAAR1. Q96RJ0. CHO RD-HGA16 TAAR1, Fluo-8 calcium fluorescence, antagonist. inhibition, % at 3 µM. 360,000 tested, 1.5% active;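 active = inhibition above a per-plate cutoff, the mean inhibition of test compounds on that plate plus 3 SD, cut at about 49% in these data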;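 note: 0% = DMSO plus EC80 beta-PEA response and 100% = DMSO alone without agonist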
#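 test system = CHO RD-HGA16 cells bearing hTAAR1 | replication = singlicate | controls = DMSO-only wells and EC80 β-PEA-stimulated wells | reagent = EC80 β-phenethylamine stimulus | read-out basis = percent inhibition of PEA-evoked calcium signal, max/basal emission ratio | schedule = seeding 17-24 h prior, 75-min 37 °C, 30-min RT dye loading | signal = kinetic Fluo-8 calcium fluorescence measurement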
# M1 ag: human M1 muscarinic receptor agonism. CHO-K1 hM1, Fluo-8 calcium fluorescence, agonist mode; 0% DMSO, 100% acetylcholine EC100. activation, % at 3 µM. 360,000 tested, 0.33% active. AID 588814;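 active = activation above the run's mean compound activation plus 3 SD, cut at about 16% in these data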;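 note: peak over basal fluorescence ratio within a 140 s kinetic read after compound addition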
# * hit, by the source's call; · = not tested or not shown.
SMILES,TAAR1 agonist,CHRM1 antagonist,M1 PAM,TAAR1 antagonist,M1 ag
C=CCNC(=S)NNC(=O)c1cccn(Cc2cccc(Cl)c2)c1=O,9,21*,-21,12,-6
O=C1[C@H](Cc2ccccc2)NCCCC[C@@H](c2ccc(Cl)cc2)N1Cc1ccccc1,39*,3,7,17,2
CCCN1C(=O)/C(=C/c2ccc(OCC(=O)OCC)cc2)NC1=S,13,-4,4,24,2
O=C(NCC(c1ccco1)N1CCCCC1)c1ccc(NS(=O)(=O)c2ccc(F)cc2)cc1 (stereo unspecified),2,14,-15,-3,-6
CC(C)(C)OC(=O)NCCCCCNC(=O)c1nc[nH]c1C(=O)NCc1ccc(CNC(=O)OC(C)(C)C)cc1,23,68*,-30,81*,6
COc1ccc(CS(=O)(=O)CC(C)(O)c2ccc(Cl)cc2)cc1 (stereo unspecified),-2,2,11,3,2
CC(=O)c1ccc2c(c1)N(CCCN(C)C)c1ccccc1S2,3,95*,-25,8,-7
O=C(N/N=C/c1ccccc1[N+](=O)[O-])c1ccncc1,-1,0,26*,-5,-2
CC1CCN(CCOc2ccc(C(=O)c3ccccc3)cc2)CC1,7,64*,-29,-24,-9
COc1ccc(CCNC(=O)c2nnn(CC(=O)Nc3ccc(C)cc3C)c2N)cc1OC,-1,-1,1,-48,-2
CC(=O)c1ccccc1OCCCN1CCCCC1,6,38*,-19,11,-5
Oc1ccc(/C=N/Nc2ccnc3cc(Cl)ccc23)c(O)c1,44*,3,-3,-24,-5
CC(C)(C)c1nnc(N/N=C/c2cc(Br)ccc2O)n(N)c1=O,25,35*,-17,68*,4
O=C(NC1CCCC1)C(c1ccccc1)n1c(CSCCOc2ccccc2)nc2ccccc21 (stereo unspecified),0,·,·,-27,·
COc1ccc(N2CCN(C(=O)c3ccc(CS(=O)(=O)c4ccc(Br)cc4)o3)CC2)cc1,3,-5,2,2,0
CN(C)C(CNC(=O)c1ccc(C2SCCS2)cc1)c1ccccc1 (stereo unspecified),38*,38*,-27,-18,-13
CC(C)n1ncc2c(C(=O)NCCc3ccc(F)cc3)cc(C3CC3)nc21,0,11,-8,21,-5
CO[C@@H]1CN(C)C(=O)c2cc(NC(=O)Nc3cc(F)ccc3F)ccc2OC[C@H](C)N(C(=O)c2cnccn2)C[C@@H]1C,0,·,·,-2,·
Cc1nc2nc(SCC(=O)N3CCOCC3)nn2c(C)c1Cc1c(F)cccc1Cl,9,0,2,6,-3
COc1ccc2occ(C(=O)c3coc4ccc(O)c(CN(C)C)c34)c2c1,19,20*,-12,46,-2
O=C(N[C@@H](Cc1cccnc1)C(=O)N1CCC[C@H]1C(=O)NCc1ccccc1)c1ccccc1,0,·,·,4,·
Cc1cc(C)n2nc(CNS(=O)(=O)c3ccc(C(C)(C)C)cc3)nc2n1,1,-11,7,-9,-3
O=[N+]([O-])c1ccc(Sc2cccc[n+]2[O-])c2nonc12,25,44*,-1,41,5
O=C(NCC(F)(F)F)c1cc2c(c(-c3cccc(-c4ccccc4F)c3)n1)[C@H](CCO)N(C(=O)CC1CC1)C2,3,·,·,15,·
CCOC(=O)C1=C(Cn2cnc3ccccc32)NC(=O)NC1c1cc(C)ccc1C (stereo unspecified),58*,9,-15,65*,-8
SMILES,TAAR1 agonist,CHRM1 antagonist,M1 PAM,TAAR1 antagonist,M1 ag
CCC(=O)N1Cc2cc(C(=O)Nc3nccs3)nc(-c3cccc(-c4ccccc4OC)c3)c2[C@H]1CCO,14,·,·,57*,·
O=C(NCc1ccccc1)C1CCN(S(=O)(=O)c2ccc(N3CCCC3=O)cc2)CC1,2,-17,12,8,-1
N#Cc1ccccc1OCCCN1CCC(Cc2ccccc2)CC1,6,35*,-28,-12,-7
C=CCC[C@H](Cc1ccc(F)cc1)C(=O)OC[C@@H](Cc1c[nH]c2ccccc12)NC(=O)[C@@H](CC=C)CC(=O)N[C@H](CO)Cc1ccccc1,11,1,4,21,-4
CN(C)CCNC(=O)c1ccc2c(c1)NC(=O)c1ccccc1S2,7,-10,7,-11,-9
CC1CCC(C(C)C)C(OC(=O)COC(=O)c2ccc(=O)[nH]c2)C1 (stereo unspecified),36,-2,-6,19,-1
CS(=O)(=O)N1CCN(C(=O)c2cc(-c3ccccc3)nc3ccccc23)CC1,11,9,-9,12,1
O=C1C2CCCCN2C(=O)N1CCCCN1CCN(c2cccc(Cl)c2)CC1 (stereo unspecified),5,-4,2,1,2
O=C(NC(c1ccc(-c2ccccc2)cc1)c1cnccn1)C1CCN(CCCOc2ccccc2)CC1 (stereo unspecified),21,1,-7,28,4
COc1ccc(CCNC(=O)c2cc(C(=O)c3cc(C)ccc3O)cn(CCc3ccc(OC)cc3)c2=O)cc1,4,17,-7,54*,-6
CCN1CCN(c2oc(-c3ccccc3)nc2S(=O)(=O)c2ccc(C)cc2)CC1,1,7,-1,-12,-3
COc1ccc([C@@H]2C[C@H]3[C@@H](CN2S(=O)(=O)c2ccccc2)C(=O)C[C@@H](c2ccc(OC)cc2)N3S(=O)(=O)c2ccccc2)cc1,4,1,0,-6,-5
COc1cccc2c1OC1(C)CC2NC(=O)N1c1cccc(C(=O)Nc2ccc3c(c2)OCCO3)c1 (stereo unspecified),15,28*,-13,36,-1
COc1cccc(-c2nc(CS(=O)(=O)CC(=O)NCCCN3CC(C)CC(C)C3)c(C)o2)c1 (stereo unspecified),0,41*,-19,2,-6
COc1cccc(C(=O)N2CCN(C3CCC(c4ccccc4)CC3)CC2)c1OC (stereo unspecified),1,22,-11,2,43*
O=[N+]([O-])/C=C/c1cn(Cc2ccccc2)c2ccccc12,-1,-1,10,-17,1
CCOC(=O)Nc1ccc2c(c1)N(C(=O)CN(CC)CC)c1ccccc1C=C2,1,72*,-35,-17,-15
COC(=O)[C@@H](N[C@H](/C=C/c1ccccc1)[C@@H](O)Cc1ccccc1)C(C)C,-3,·,·,-4,·
CCCn1c(=O)c(C(=O)Nc2ncccc2C)c(O)c2ccccc21,40*,-10,2,0,-1
O=C(CCN1CCCCC1)c1ccccc1,18,5,-1,-11,-3
N#CCCN(Cc1ccccc1)C(C(=O)NC1CCCCC1)c1cc2ccccc2o1 (stereo unspecified),2,-3,-10,47,-1
